Assay outcomes: PubChem BioAssay, Broad Institute
This is one part of a sample in which hits are shown more often than they occur.
GASC1 inh: inhibitors of GASC-1 (KDM4C) histone demethylase, primary screen, biochemical, single concentration HTS; inhibition, % at 12.5 µM; AID 720574, 2013; 96,000 tested, 0.15% active; Lysine-specific demethylase 4C (Homo sapiens), Q9H3R0; GST-KDM4C 2-372, H3K9me3 peptide, LANCE TR-FRET;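 active means mean replicate inhibition above about 25%, with at least 55% of replicates also reaching it, limit read from the data, passing the limit was not always enough; inconclusive means only one of those two conditions met; inactive means neither condition met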
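System: N-terminal GST-fused human GASC-1 (KDM4C) fragment, residues 2-372 / Amount: 10 nM GST-KDM4C in enzyme reaction / Also added: H3K9me3 peptide with Fe(II)/2OG / Times: 30 min demethylation and 1 h detection at room temperature / Signal: LANCE TR-FRET / Read-out basis: Fall in 671/618 emission ratio as inhibition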
IDH1 R132H inh: inhibitors of IDH1 R132H reductase, primary screen, biochemical, plate reader, single point; 70,000 tested, 0.18% active; Isocitrate dehydrogenase [NADP] cytoplasmic (Homo sapiens), O75874; inhibition, % at 10 µM; diaphorase/resazurin fluorescence, 60 min; AID 624101, 2012; in the data active means inhibition above about 34%; inconclusive means no clear call, values can overlap the other calls; inactive means below about 11%;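 further: 0% = DMSO and 100% = no enzyme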
Target sequence (O75874 whole entry R132H): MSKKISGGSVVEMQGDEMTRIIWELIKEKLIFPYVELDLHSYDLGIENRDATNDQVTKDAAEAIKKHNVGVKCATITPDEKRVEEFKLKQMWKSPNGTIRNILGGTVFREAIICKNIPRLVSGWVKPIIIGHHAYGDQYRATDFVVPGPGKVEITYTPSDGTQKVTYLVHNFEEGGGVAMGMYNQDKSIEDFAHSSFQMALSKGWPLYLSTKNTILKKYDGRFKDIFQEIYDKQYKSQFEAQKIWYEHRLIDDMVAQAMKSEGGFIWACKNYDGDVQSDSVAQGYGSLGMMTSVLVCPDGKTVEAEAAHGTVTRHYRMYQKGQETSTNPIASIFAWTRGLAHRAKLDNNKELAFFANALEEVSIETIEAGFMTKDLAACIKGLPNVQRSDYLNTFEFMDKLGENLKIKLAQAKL
T cruzi growth-1: T. cruzi intracellular proliferation inhibitors, primary screen, cell-based, beta-gal Tulahuen parasites, NIH3T3 host, luminescence. T. cruzi beta-gal in NIH3T3, GalScreen luminescence, 90 h. 77,000 tested, 5.9% active. inhibition, % at 8.34 µM;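 active means mean inhibition above about 93%, with at least 55% of replicates each passing it, limit read from the data, passing the limit was not always enough; inconclusive means only one of those two conditions holds; inactive means neither condition holds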
T cruzi growth-2: T. cruzi intracellular proliferation inhibitors, confirmation, cell-based, NIH3T3 host, beta-gal parasite, luminescence, cherry-pick | 5,600 tested, 72% active | T. cruzi beta-gal in NIH3T3, GalScreen luminescence, 90 h | shares compounds with T cruzi growth-1 | AID 651739, 2012 | inhibition, % at 8.35 µM;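 active means mean replicate inhibition above about 95% and at least 55% of replicates individually reaching it, limit read from the data; inconclusive means only one of the two criteria is met; inactive means neither criterion is met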
T cruzi growth-3: inhibitors of intracellular T. cruzi replication, confirmation, NIH3T3 host cells, beta-gal parasites, cherry-pick, set 2 | shares compounds with T cruzi growth-1 | T. cruzi beta-gal in NIH3T3, GalScreen luminescence, 90 h | inhibition, % at 2.09 µM | 5,600 tested, 21% active | AID 651740, 2012;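 active means mean inhibition above about 95%, with at least 55% of replicates also reaching it, limit read from the data; inconclusive means meets just one of the two conditions; inactive means meets neither condition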;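 further: plate controls were neutral control median for no effect and positive control median for full effect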
NIH3T3 tox: cytotoxicity in mouse NIH/3T3 fibroblasts, confirmation, cytotoxicity control for T. cruzi proliferation inhibitor project, cell-based, cherry-pick, single point; shares compounds with T cruzi growth-1; NIH/3T3 viability, CellTiter-Glo ATP luminescence, 90 h; cytotoxicity (signal decrease), % at 8.35 µM; 5,600 tested, 14% active;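 active means mean signal decrease across replicates above about 35% based on untreated-well scatter, with enough replicates individually passing, limit read from the data; inconclusive means no rule stated though some were filed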;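 further: 0% = median of neutral control wells and 100% = median of positive control wells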
NIH3T3 tox 2: NIH/3T3 fibroblast cytotoxicity, confirmation, cytotoxicity control, cell-based, cherry-pick, single point, set 2; shares compounds with T cruzi growth-1; NIH/3T3 viability, CellTiter-Glo ATP luminescence, 90 h; inhibition, % at 24.9 µM; 5,600 tested, 56% active; AID 651744, 2012;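 active means mean loss of cell viability signal at or above a set limit, and enough replicates individually reaching it; inconclusive means meets only the mean limit or only the replicate share; inactive means meets neither condition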;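 further: 0% = median of neutral control wells and 100% = median of positive control wells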
* = called active by the depositor; u = inconclusive; x = not tested or not shown.

SMILES	GASC1 inh	IDH1 R132H inh	T cruzi growth-1	T cruzi growth-2	T cruzi growth-3	NIH3T3 tox	NIH3T3 tox 2
C[C@@H]1CCCCO[C@@H](CN(C)C(=O)Nc2ccc(F)cc2)[C@H](C)CN([C@H](C)CO)C(=O)c2cc(NC(=O)c3ccccc3)ccc2O1	-1	x	93	x	x	x	x
O=C(Cn1cnc2sc(-c3ccccc3)cc2c1=O)Nc1ccccc1	x	2	x	x	x	x	x
C[C@@H]1CCCCO[C@H](CN(C)C(=O)Cc2ccccc2)[C@@H](C)CN([C@@H](C)CO)C(=O)c2cc(N(C)C)ccc2O1	0	-2	97*	46	27	-40	-13
O=C(C[C@@H]1CC[C@H](NC(=O)Nc2ccccc2F)[C@@H](CO)O1)NCc1ccc(F)cc1	-2	x	x	x	x	x	x
C[C@@H]1CN([C@@H](C)CO)S(=O)(=O)c2ccc(-c3cccc(C#N)c3)cc2O[C@@H]1CN(C)C(=O)c1ccccc1	-1	0	109*	104*	56	54*	72*
O=S(=O)(c1ccccc1F)N1CC[C@@H]2[C@H]1c1cc(-c3ccccc3)ccc1N[C@@H]2CO	-4	x	87	x	x	x	x
O=C(C[C@H]1C=C[C@H](NC(=O)c2cccc(F)c2)[C@@H](CO)O1)Nc1nccs1	-2	0	-46	x	x	x	x
CC(C)CC#Cc1ccc2c(c1)O[C@@H](CN(C)C(=O)Nc1ccccc1F)[C@@H](C)CN([C@H](C)CO)S2(=O)=O	-2	-1	108*	106*	u	-13	99*
CN(C)C(=O)c1cccc(-c2ccc([C@H]3[C@@H](CO)N4CCCCN(CCC(F)(F)F)C[C@H]34)cc2)c1	-1	x	103*	99*	72	-22	29
N#C[C@H]1N[C@H](CO)[C@@H]1c1ccc(C#CC2CCCC2)cc1	2	x	31	x	x	x	x
COC(=O)C[C@H]1CC[C@@H]2[C@H](COc3ccc(NC(=O)Nc4ccc(Cl)cc4)cc3C(=O)N2C)O1	2	x	53	x	x	x	x
C[C@@H]1CN([C@@H](C)CO)C(=O)c2cc(NS(=O)(=O)c3ccccc3)ccc2O[C@@H]1CN(C)Cc1ccncc1	3	5	29	x	x	x	x
C/C=C/c1ccc([C@H]2[C@@H](CO)N3CCCCN(C(=O)NC4CCCC4)C[C@H]23)cc1	2	x	49	x	x	x	x
CN(C)CC#Cc1ccc([C@@H]2[C@H](C#N)N[C@@H]2CO)cc1	-1	x	80	x	x	x	x
CCCC#Cc1ccc([C@H]2[C@H](CO)N3CCCCN(C(=O)NC4CCCC4)C[C@@H]23)cc1	1	x	u	86	u	48*	105*
C[C@@H]1CN([C@H](C)CO)S(=O)(=O)c2ccc(C#CCN(C)C)cc2O[C@H]1CN(C)Cc1ccccn1	4	1	u	97*	74	17	26*
CCNC(=O)C[C@@H]1CC[C@H]2[C@@H](COc3ccc(NC(=O)Nc4ccccc4F)cc3C(=O)N2C)O1	1	x	29	x	x	x	x
C[C@H](CO)N1C[C@H](C)[C@H](CN(C)Cc2ccc(-c3ccccc3)cc2)Oc2c(NC(=O)c3nc4ccccc4s3)cccc2C1=O	-4	x	64	x	x	x	x
Cc1cccc(S(=O)(=O)N2CC[C@@H]3[C@H](CO)N(C)c4ccc(-c5cccc(C#N)c5)cc4[C@@H]32)c1	-2	x	77	x	x	x	x
C[C@H](CO)N1C[C@H](C)[C@H](CN(C)C(=O)Nc2ccc3c(c2)OCO3)Oc2ncc(C#CCN(C)C)cc2C1=O	1	3	-34	x	x	x	x
C[C@@H]1CN([C@H](C)CO)C(=O)c2cc(NC(=O)Cc3cn(C)c4ccccc34)ccc2O[C@@H]1CN(C)Cc1ccc(Oc2ccccc2)cc1	-1	-4	96*	101*	76	12	53*
OC(Cn1nnc2ccccc21)Cn1c2ccc(Cl)cc2c2cc(Cl)ccc21 (stereo unspecified)	x	0	x	x	x	x	x
